Screens deposited in PubChem BioAssay by several laboratories.
Hits are enriched below; roughly 1.6% of the tested compounds scored in any of these assays.
RAD54 branch: inhibitors of human RAD54 branch migration, primary screen, biochemical, fluorescence, single point | inhibition, % at 10.4 µM | RAD54 Holliday junction branch migration, FAM/BHQ fluorescence | AID 602329, 2012 | 0.14% of 360,000 active;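 active means mean normalized replicate activity at least 40 and at least half of replicates scoring 40 or more; inconclusive means only one of the two criteria met; inactive means mean below 40 and under half of replicates reaching 40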;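 further: 0% = median of neutral control wells and 100% = median of positive control wells; inhibitors cause a drop in the FAM fluorescence signal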
Target sequence (Q92698 whole entry, looked up): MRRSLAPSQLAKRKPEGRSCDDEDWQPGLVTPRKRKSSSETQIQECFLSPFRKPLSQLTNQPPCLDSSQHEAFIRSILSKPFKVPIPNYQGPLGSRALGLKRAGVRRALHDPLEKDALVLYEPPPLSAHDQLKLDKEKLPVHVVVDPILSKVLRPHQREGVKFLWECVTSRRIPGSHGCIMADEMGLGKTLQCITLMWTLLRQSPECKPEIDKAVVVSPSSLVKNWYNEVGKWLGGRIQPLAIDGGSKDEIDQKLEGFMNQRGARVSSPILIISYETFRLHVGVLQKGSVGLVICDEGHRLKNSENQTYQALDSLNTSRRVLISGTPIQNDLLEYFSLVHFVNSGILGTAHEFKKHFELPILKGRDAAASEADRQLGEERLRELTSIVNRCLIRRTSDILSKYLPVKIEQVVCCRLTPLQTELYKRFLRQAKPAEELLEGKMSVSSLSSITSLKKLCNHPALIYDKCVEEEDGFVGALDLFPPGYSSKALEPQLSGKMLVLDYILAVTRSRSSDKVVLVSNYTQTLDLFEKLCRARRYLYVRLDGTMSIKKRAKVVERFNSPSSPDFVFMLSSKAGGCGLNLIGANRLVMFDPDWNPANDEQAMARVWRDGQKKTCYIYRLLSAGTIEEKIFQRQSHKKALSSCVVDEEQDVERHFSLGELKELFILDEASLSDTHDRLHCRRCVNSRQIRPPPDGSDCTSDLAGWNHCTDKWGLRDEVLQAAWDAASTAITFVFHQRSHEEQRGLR
Neddylation inh: inhibitors of cullin neddylation, primary screen, biochemical, TR-FRET, uHTS, NAE and Ubc12; calls only at 25 µM; 0.58% of 360,000 active; NEDD8-conjugating enzyme Ubc12 (Homo sapiens) + NEDD8-activating enzyme E1 regulatory …; in the data active means inhibition above about 36%
Apaf-1 inh: inhibitors of human Apaf-1 apoptosome, primary screen, biochemical, DEVD-Rh110 fluorescence, uHTS | reconstituted apoptosome caspase-3 activity | inhibition, % at 20 µM | 0.71% of 330,000 active; active means inhibition of at least 40% at 20 µM;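 further: plate controls were DMSO wells for no effect and DEVD-CHO caspase inhibitor wells for full effect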
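Material: reconstituted apoptosome with Apaf-1, cytochrome c, caspase-9, procaspase-3, dATP. Technique: Rh110 fluorescence intensity. Buffer or medium: pH 7.5 Hepes buffer with CHAPS, BSA, DTT. Times: 30 min plus 50 min, RT.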
DNA FID counter: compounds displacing fluorescent DNA intercalator, primary screen, artefact control for HCV NS3 helicase inhibitor project, biochemical, FID fluorescence; DNA fluorescent intercalator displacement; inhibition, % at 7.9 µM; 0.17% of 290,000 active; in the data active means inhibition above about 37%;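 further: 0% = vehicle and 100% = reference compound; higher means more ethidium bromide displaced from hairpin DNA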
UBC13 inh: UBC13 polyubiquitin chain formation inhibitors, primary screen, biochemical, TR-FRET, uHTS. Ubiquitin-conjugating enzyme E2 N (Homo sapiens), P61088. inhibition, % at 20 µM. 0.47% of 330,000 active. AID 485273, 2010; in the data active means inhibition above about 45%, passing the limit was not always enough; inconclusive means no clear call, values can overlap the other calls
RAD52 anneal inh: RAD52 DNA annealing inhibitors, primary screen, biochemical, FRET, single point, set 2. inhibition, % at 18.7 µM. recombinant RAD52 DNA annealing, FRET fluorescence. 0.46% of 360,000 active. AID 651710, 2012;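 active means every replicate showing at least 50% inhibition; inconclusive means mean inhibition at least 50% but not in every replicate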
* hit, by the source's call; i = inactive; u = inconclusive; x = no result shown; + = active, no number; ! = repeats disagree.

SMILES	RAD54 branch	Neddylation inh	Apaf-1 inh	DNA FID counter	UBC13 inh	RAD52 anneal inh
[O-]c1ccccc1-[n+]1c(-c2ccccc2)cc(-c2ccccc2)cc1-c1ccccc1	-1	i	21	x	31	61*
O=C(Cc1ccccn1)N1CCCCN2[C@H](CO)[C@@H](c3ccc(C#Cc4ccccc4)cc3)[C@H]2C1	-5	x	x	x	x	-27
CCCNC1=C(C)C(=O)C2=C(C1=O)C(COC(N)=O)[C@]1(OC)C3NC3CN21 (stereo partly specified)	4	i	57*	-6	-22	-6
COCCCNC(=O)c1c(N)n(Cc2ccco2)c2nc3ccccc3nc12	-4	x	27	-10	-27	-38
COc1cc2c(cc1O)CC1c3c(cc(O)c(OC)c3-2)CCN1C (stereo unspecified)	11	+	-8	1	-11	40
O=C(O)[C@@H]1[C@@H](CO)[C@@H]2Cn3c(ccc(-c4ccccc4)c3=O)[C@H]1N2S(=O)(=O)c1ccccc1F	-2	x	x	x	x	-11
COC(=O)[C@H]1[C@H](CO)[C@H]2Cn3c(ccc(C4=CCCC4)c3=O)[C@@H]1N2Cc1ccccn1	-1	x	x	x	x	-43
O=C1CC=C2C3CC4N(CCC45c4cc(O)c(O)cc4N1C25)CC3=CCBr (stereo unspecified)	x	+	x	x	x	33
COC(=O)C1C=C2c3cccc4[nH]cc(c34)CC2N(C)C1 (stereo unspecified)	x	x	56*	-7	-57	x
CCOC(=O)c1c(N)n(CCCOC(=O)c2ccco2)c2nc3ccccc3nc12	7	x	43*	-13	-16	x
CN1/C(=C\C=C\C2=[N+](C)c3ccc4ccccc4c3C2(C)C)C(C)(C)c2ccccc21	x	x	90*	-397	-156	x
O=C1NC(=S)N(c2ccc(F)cc2)C(=O)/C1=C/c1ccco1	x	x	70*	-8	u	x
CCC(CO)NC(=O)C1C=C2c3cccc4[nH]cc(c34)CC2N(C)C1 (stereo unspecified)	39	x	40	25	19	-19
COC(=O)[C@@H]1[C@@H](CO)[C@@H]2Cn3c(ccc(-c4ccccc4F)c3=O)[C@H]1N2	0	x	x	x	x	-17
CCCCn1c(O)c(/C=N/NC(=O)c2ccncc2)c(=O)[nH]c1=S	-15	+	-7	-19	28	-222
CCOC(=O)c1c(N)n(Cc2ccc(OC)cc2)c2nc3ccccc3nc12	x	x	x	-17	x	x
COC(=O)[C@@H]1[C@@H](CO)[C@@H]2Cn3c(ccc(-c4ccccc4)c3=O)[C@H]1N2CC1CCOCC1	-11	x	x	x	x	2
COc1ccc(-[n+]2c(-c3ccccc3)cc(-c3ccc(C)cc3)cc2-c2ccccc2)cc1	15	i	-1	26	11	35
O=C(Cc1cccnc1)N1CCCCN2[C@H](CO)[C@@H](c3ccc(/C=C/c4ccccc4)cc3)[C@H]2C1	-6	x	x	x	x	-25
COC(=O)[C@H]1[C@H](CO)[C@H]2Cn3c(ccc(-c4ccccc4)c3=O)[C@@H]1N2CCc1ccccc1	-5	x	x	x	x	0
COc1ccc(/C=N\N=C(N)N)cc1	x	i	-3	-1	3	0
c1cc(-c2ccc(C3[C@H]4CNC[C@@H]3N4CC3CC3)cc2)ccn1 (stereo partly specified)	x	x	x	x	x	14
CCCOC(=O)c1ccc(-[n+]2c(-c3ccccc3)cc(-c3ccccc3)cc2-c2ccccc2)cc1	9	i	47*	x	27	5
CC[C@@H](CO)NC(=O)[C@@H]1C=C2c3cccc4[nH]cc(c34)C[C@H]2N(C)C1	40	+	x	x	x	-87
COc1ccc(OC)c(N2C(=O)/C(=C/c3ccco3)C(=O)NC2=S)c1	x	x	73*	-1	u	x
SMILES	RAD54 branch	Neddylation inh	Apaf-1 inh	DNA FID counter	UBC13 inh	RAD52 anneal inh
CCn1nc(-c2ccccc2)nc2c(=O)n(C)c(=O)nc1-2	x	i	98*	4	-169	x
CCCNC(=O)c1c(N)n(Cc2ccco2)c2nc3ccccc3nc12	x	x	40*	-6	-34	x
O=C(Cc1ccncc1)N1CCCCN2[C@H](C1)[C@@H](c1ccc(C#CC3(O)CCCC3)cc1)[C@@H]2CO	3	x	x	x	x	-6
CN1CC[C@@]2(C)c3cc(O)ccc3N(C)[C@@H]12	3	i	x	x	x	69*!
CCN(CC)C(=O)c1ccc(NC(=O)c2cccc(C(F)(F)F)c2)cc1	2	i	9	-12	-4	-14
CC(C)C[C@H]1C(=O)N2CCC[C@H]2[C@]2(O)O[C@](NC(=O)[C@@H]3C=C4c5cccc6[nH]cc(c56)C[C@H]4N(C)C3)(C(C)C)C(=O)N12	-32	i	91*	x	-90	x
COc1ccc(-c2ccc([C@@H]3[C@H](CO)N4CCCCN(C(=O)Cc5ccccc5)C[C@@H]34)cc2)cc1	-8	x	x	x	x	-36
CN1CCN(c2cccc3c2C(=O)c2ccccc2C3=O)CC1	79*	i	x	60*	x	26
CCCCCSc1cc(OC)c(CCN)cc1OC	5	i	6	39*	22	x
COC1C(O)C(C)OC(OC2C(Oc3cccc4c(O)c5c(=O)oc6ccc(C)c7c(=O)oc(c34)c5c67)OC(C)C(O)C2O)C1O (stereo unspecified)	x	+	x	x	x	-12
Cc1ccc(-c2cc(-c3ccc(C)cc3)[n+](-c3ccc(C(=O)O)cc3)c(-c3ccc(C)cc3)c2)cc1	11	+	18	x	-4	0
C/C=C/c1ccc(C2[C@@H]3CN(C(=O)CN(C)C)C[C@H]2N3)cc1 (stereo partly specified)	x	x	x	x	x	58*!
Nc1c(C(=O)NC2CCCC2)c2nc3ccccc3nc2n1CC1CCCO1 (stereo unspecified)	-18	x	94*	-9	12	x
CC(C)CCn1c(=O)c(C(=O)NCc2ccco2)c(O)c2ccccc21	-8	i	-5	-16	0	-6
COC(=O)[C@H]1[C@H](CO)[C@H]2Cn3c(ccc(-c4ccccc4)c3=O)[C@@H]1N2C(=O)c1ccccc1F	-12	x	x	x	x	-17
C[N+]1(C)[C@@H]2CC[C@H]1CC(OC(=O)[C@@H](CO)c1ccccc1)C2 (stereo partly specified)	-3	i	70*	-2	2	0
CN1CCC(N(C)c2ncnc3ccc(Br)cc23)CC1	10	i	x	4	x	x
C[n+]1c2ccccc2nc2ccc(NCCO)cc21	75*	i	94*	-105	i	-38
